In brackets after ≈: the same amount, converted by molar mass. Activity calls are given as the source filed them.

Series [1] has as its system Mycobacterium tuberculosis. The experiment in a line: Antitubercular activity against Mycobacterium tuberculosis H37Ra infected in THP-1 macrophages measured after 5 days post infection by luciferase reporter gene assay. The format is functional. As to conditions: THP-1, 120 h. In short, it runs like this:
(§1)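 Firefly luciferase reporter Mtb infected THP-1 cells. Bacterial growth was read by luminescence five days post-infection, and the value was reported as the 50% inhibitory concentration. The assay medium used glucose and glycerol as the carbon source.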
In general terms: In a reporter assay the amount or activity of a reporter protein is the signal.

The nature of series [2]: Clearance in mouse at 1 mg/kg, iv. The format is ADME, organism-based. The conditions noted are these: in vivo. In short, it runs like this:
(§2)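 Mouse pharmacokinetics after 3 mg/kg oral or 1 mg/kg intravenous dosing. Clearance is in mL/min/kg. AUC is in μg*h/mL, with oral exposure normalised to the actual dose.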

Series [3] is described as follows: Half life in mouse at 3 mg/kg, po or 1 mg/kg, iv. Type of series: ADME, organism-based. As to conditions: in vivo. In short, it runs like this: as §2
In another series the test system is Mus musculus. Kind of series: Dose normalized AUC in mouse at 3 mg/kg, po or 1 mg/kg, iv. The conditions noted are these: in vivo. Type of series: ADME, organism-based. In short, it runs like this:
as §2

Series [4] deals with Mycobacterium tuberculosis. Kind of series: Antitubercular activity against Mycobacterium tuberculosis Erdman BSL3 infected in BALB/c mouse assessed as reduction in colony forming units in lung homogenates at 100 mg/kg administered daily via oral gavage for 5 days per week for 4 weeks. The format is functional, organism-based. The conditions noted are these: Mycobacterium tuberculosis str. Erdman = ATCC 35801. An outline of the steps:
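BALB/c mice were infected intranasally with 10^6 cfu of the Erdman isolate, six mice per group. Dosing was 100 mg/kg daily, 5 days/week, for four weeks. Lung homogenates were plated for cfu. An early-control group was killed at the start of therapy to set the infection load, and a late-control group marked the endpoint and confirmed virulence. Rifampin at 10 mg/kg was the positive control.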

In series [5] the test system is Mycobacterium tuberculosis. The experiment in a line: Antitubercular activity against Mycobacterium tuberculosis H37Ra BSL2 infected in THP-1 macrophages after 5 days post infection by luciferase reporter gene assay. The format is functional. As to conditions: H37Ra BSL2, THP-1, 120 h. In short, it runs like this:
as §1

Series [6] concerns Mycobacterium tuberculosis. Kind of series: Antitubercular activity against Mycobacterium tuberculosis H37Ra BSL2 cultured in broth. Type of series: functional. In short, it runs like this:
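BSL2 H37Ra broth assay. MIC was taken as the concentration (μM) giving 70% growth inhibition versus control wells.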

The test system of series [7] is Mycobacterium tuberculosis. The experiment in a line: Antitubercular activity against Mycobacterium tuberculosis H37Rv BSL3 infected in THP-1 macrophages using middlebrook 7H9 broth media after 5 days post infection by luciferase reporter gene assay. Type of series: functional. As to conditions: H37Rv BSL3, THP-1, 120 h.
Series [8] relates to Mycobacterium tuberculosis. Kind of series: Antitubercular activity against Mycobacterium tuberculosis Erdman BSL3 infected in THP-1 macrophages using middlebrook 7H9 broth media after 5 days post infection by luciferase reporter gene assay. The format is functional, Mycobacterium tuberculosis str. Erdman = ATCC 35801. The conditions noted are these: BSL3, 120 h.
In series [9] the test system is Mycobacterium tuberculosis. The experiment in a line: Antitubercular activity against Mycobacterium tuberculosis H37Rv BSL3 infected in THP-1 macrophages using middlebrook 7H12 broth media after 5 days post infection by luciferase reporter gene assay. The format is functional. The conditions noted are these: H37Rv BSL3, THP-1, 120 h.
Series [10] deals with Mycobacterium tuberculosis. The experiment in a line: Antitubercular activity against Mycobacterium tuberculosis H37Rv BSL3 infected in THP-1 macrophages under anaerobic condition after 5 days post infection by luciferase reporter gene assay. Type of series: functional. As to conditions: H37Rv BSL3, THP-1, 120 h.
The subject of series [11] is Mycobacterium tuberculosis. Kind of series: Antitubercular activity against Mycobacterium tuberculosis Erdman BSL3 infected in THP-1 macrophages using middlebrook 7H12 broth media after 5 days post infection by luciferase reporter gene assay. The format is functional, Mycobacterium tuberculosis str. Erdman = ATCC 35801. As to conditions: BSL3, THP-1, 120 h.
Series [12] is described as follows: Metabolic stability in rat liver microsomes assessed as compound remaining at 1 uM measured after 30 mins. The format is ADME, microsome. As to conditions: read-out: Stability. A general note: Liver microsomes are a subcellular fraction often used to study metabolism.

Turning to `CC(C)(C)c1ccc(Nc2nc(CC(=O)O)cs2)cc1`, the half-inhibitory concentration (IC50) in [1] is 70 nM; in series [5], 70 nM; in series [7] it was 9400 nM; in series [9] it was over 100000 nM; in series [10], over 100000 nM; in series [11], 63000 nM. In series [2], this molecule registered a clearance of 4 mL/min/kg. In addition, the half-life in [3] was 1.1 h. Moreover, the AUC/dose in the series with Mus musculus is 24.1 µg·h/mL. For the same molecule, in series [4], the result was inactive. This molecule had an MIC70 in [6] of 0.16 µM (≈ 0.0465 µg/mL). The same molecule returned an MIC90 in [8] of 6.3 µM (≈ 1.83 µg/mL).
In [1], `CCCCc1ccc(Nc2nc(CC(=O)O)c(C)s2)cc1` came in with a concentration for half-maximal inhibition (IC50) of 100 nM. The clearance in series [2] was 7 mL/min/kg. In addition, the half-life in series [3] was 1.1 h. The molecule also returned an AUC/dose in the series with Mus musculus of 4.8 µg·h/mL.
In turn, `CCCCc1ccc(Nc2nc(C(=O)O)cs2)cc1` showed an IC50 in [1] of over 20000 nM.
As for `Cc1csc(Nc2ccc(OC3CCCC3)cc2)n1`, in series [1], the half-inhibitory concentration (IC50) stood at 70 nM. Besides, the remaining at 0.5 h, 1 µM in series [12] is 10%.
The matching figures for `CCCOc1ccc(Nc2nc(C)cs2)cc1`: 150 nM and 4%.
With `CCC(C)c1ccc(Nc2nc(CC(=O)O)cs2)cc1` (racemic), the IC50 in series [1] is 70 nM; in series [5], 70 nM; in series [7], 9400 nM; in series [9], over 100000 nM; in [10], 96000 nM; in series [11] it was over 100000 nM. This molecule returned a clearance in series [2] of 3 mL/min/kg. The molecule further had a half-life in series [3] of 2.8 h. This molecule returned an AUC/dose with Mus musculus of 14.4 µg·h/mL. For the same molecule, in series [4], the outcome was inactive. Besides, in series [6], the MIC70 was determined as 0.16 µM (≈ 0.0465 µg/mL). In addition, in series [8], the MIC90 was determined as 6.3 µM (≈ 1.83 µg/mL).
Turning to `CCCCc1ccc(Nc2nc(C(C)(C)C(=O)O)cs2)cc1`, in series [1], the IC50 turned out to be 140 nM. Further, the clearance in series [2] turned out to be 18 mL/min/kg. Also, in [3], the half-life is 5 h. For the same molecule, the AUC/dose in the series with Mus musculus is 1.4 µg·h/mL.
In turn, `Cc1csc(Nc2ccc(C(C)(C)C)cc2)n1` yielded an IC50 in series [1] of under 40 nM. In addition, the remaining at 0.5 h, 1 µM in [12] is 0%.
Molecule `CCCCc1ccc(Nc2nc(C(C)C(=O)O)cs2)cc1` (stereo not drawn) displayed a half-inhibitory concentration (IC50) in series [1] of 140 nM. In series [2], this molecule had a clearance of 4 mL/min/kg. Moreover, the half-life in [3] is 0.9 h. The same molecule returned an AUC/dose in the series with Mus musculus of 4.8 µg·h/mL.
Consider `Cc1csc(Nc2ccc(OCCO)cc2)n1`, for which, in series [1], inhibition was half-maximal at 3190 nM (IC50). Besides, the remaining at 0.5 h, 1 µM in [12] came to 73%.
As for `CCNCc1ccc(Nc2nc(C)cs2)cc1`, the half-inhibitory concentration (IC50) in [1] is over 20000 nM. Also, the remaining at 0.5 h, 1 µM in series [12] was found to be 0%.
`Cc1ccc(Nc2nc(C)cs2)cc1` registered an IC50 in [1] of over 20000 nM.
For the molecule `CCCCc1ccc(Nc2nc(C)cs2)cc1`, the IC50 in series [1] was under 5 nM; in [5], 40 nM; in series [9] it was 47000 nM; in series [10] it was 12000 nM; in series [11], over 100000 nM. The remaining at 0.5 h, 1 µM in series [12] is 1%. In addition, the result in [4] was inactive. The same molecule returned an MIC70 in [6] of 0.04 µM (≈ 0.00986 µg/mL). Further, in [8], the MIC90 turned out to be 7 µM (≈ 1.72 µg/mL).
`CCCCCCc1ccc(Nc2nc(C)cs2)cc1` yielded an IC50 in series [1] of 50 nM.
`CCc1ccc(Nc2nc(C)cs2)cc1` showed a half-inhibitory concentration (IC50) in [1] of 120 nM. In addition, the remaining at 0.5 h, 1 µM in series [12] was determined as 0%.
In [1], `CCCCc1ccc(Nc2nc(CC(N)=O)cs2)cc1` registered an IC50 of 860 nM.
The molecule `Cc1csc(Nc2ccc(COCC(F)(F)F)cc2)n1` returned a 50% inhibitory concentration (IC50) in [1] of under 40 nM. Besides, in series [12], the remaining at 0.5 h, 1 µM is 1%.
`CCCCc1ccc(Nc2nc(CC(=O)O)c(Cl)s2)cc1`: the IC50 was 70 nM in series [1]; 70 nM in [5]; 6300 nM in series [7]; over 100000 nM in [9]; 5600 nM in series [10]; 54000 nM in series [11]. The molecule also showed a clearance in series [2] of 5 mL/min/kg. Moreover, the half-life in series [3] was 1.1 h. This molecule also registered an AUC/dose in the series with Mus musculus of 6 µg·h/mL. The result in series [4] was inactive. In series [6], this molecule returned an MIC70 of 0.39 µM (≈ 0.127 µg/mL). The molecule also displayed an MIC90 in [8] of 12.5 µM (≈ 4.06 µg/mL).
For `CCCCCc1ccc(Nc2nc(C)cs2)cc1`, the IC50 in series [1] stood at 40 nM. The remaining at 0.5 h, 1 µM in [12] is 3%.
The matching figures for `CCC(O)Cc1ccc(Nc2nc(C)cs2)cc1` (stereo not drawn): 400 nM and 1%.
The matching figures for `Cc1csc(Nc2ccc(C(C)(C)O)cc2)n1`: 60 nM and 12%.
For `CCC(C)c1ccc(Nc2nc(C)cs2)cc1` (stereo not drawn) the same measures were under 40 nM and 0%.
As to `O=C(O)Cc1csc(Nc2ccc(OCCC(F)(F)F)cc2)n1`, the 50% inhibitory concentration (IC50) in series [1] was found to be 270 nM. The same molecule gave a clearance in series [2] of 1.5 mL/min/kg. This molecule gave a half-life in [3] of 1.6 h. The molecule also displayed an AUC/dose with Mus musculus of 15 µg·h/mL.
`Cc1csc(Nc2ccc(CCN(C)C)cc2)n1` came in with an IC50 in series [1] of over 20000 nM.
In series [1], `Cc1csc(Nc2ccc(C(C)C)cc2)n1` had an IC50 of 10 nM. For the same molecule, the remaining at 0.5 h, 1 µM in series [12] turned out to be 0%.
In series [5], `CO[C@H]1/C=C/O[C@@]2(C)Oc3c(C)c(O)c4c(O)c(c(/C=N/N5CCN(C)CC5)c(O)c4c3C2=O)NC(=O)/C(C)=C\C=C\[C@H](C)[C@H](O)[C@@H](C)[C@@H](O)[C@@H](C)[C@H](OC(C)=O)[C@@H]1C` [RIFAMPIN] showed a half-maximal inhibitory concentration (IC50) of 30 nM. The molecule further yielded an MIC70 in [6] of 0.08 µM (≈ 0.0658 µg/mL).
On to `CCCCc1ccc(Nc2nc(CC(=O)O)cs2)cc1`, for which the concentration for half-maximal inhibition (IC50) in series [1] is 150 nM; in series [5], 150 nM; in [9], 91000 nM; in series [10], 17800 nM; in series [11] it was 56000 nM. The same molecule came in with a clearance in series [2] of 5 mL/min/kg. Moreover, in series [3], the half-life is 3.1 h. The AUC/dose with Mus musculus came out at 4.9 µg·h/mL. For the same molecule, the result in series [4] was inactive. Moreover, the MIC70 in [6] stood at 0.16 µM (≈ 0.0465 µg/mL). Further, the MIC90 in [8] amounted to 7.8 µM (≈ 2.27 µg/mL).

In general, IC50 refers to the concentration that inhibits the measured activity by half. High values mean weaker potency in that assay, low ones greater potency in that assay. As usually defined, the clearance is the volume of plasma or blood freed of the substance per unit of time. Higher therefore signals efficient removal. For orientation: half-life means the time needed for the level to fall by half in the phase considered.

(Values after ChEMBL document CHEMBL4043143, “2-N-Arylthiazole inhibitors of Mycobacterium tuberculosis” (Bioorg Med Chem Lett, 2017).)
